Measured values: ChEMBL document CHEMBL1147366, “Cytotoxic and antimalarial alkaloids from the tubers of Stephania pierrei” (J Nat Prod, 1993)
Converted amounts (≈) assume the structure as drawn.

Assays:
Plasmodium falciparum [1] = assay: Antimalarial activity after 24 hrs against chloroquine-resistant Plasmodium falciparum W2 infected type A+ human erythrocytes by [3H]hypoxanthine uptake; type: functional; conditions: read-out: ED50 (the source's name)
Plasmodium falciparum [2] = assay: Antimalarial activity after 24 hrs against chloroquine-sensitive Plasmodium falciparum D6 infected type A+ human erythrocytes by [3H]hypoxanthine uptake; type: functional; conditions: read-out: ED50 (the source's name)
[3] = Selectivity index, ED50 for human KB cells to ED50 for chloroquine-resistant Plasmodium falciparum W2; type: toxicity, cell-based; conditions: read-out: Ratio ED50
Outline: (§1)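 Selectivity index is the ED50 in KB cells divided by the ED50 against the P. falciparum strain (D-6, chloroquine-sensitive; W-2, chloroquine-resistant). Parasite ED50s are expressed in ng/ml and KB ED50s in µg/ml.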

[4] = Selectivity index, ED50 for human KB cells to ED50 for chloroquine-sensitive Plasmodium falciparum D6; type: toxicity, cell-based; conditions: read-out: Ratio ED50; outline: as §1
HT-1080 = assay: Cytotoxicity against human HT1080 cells after 3 days by SRB assay; type: functional; conditions: HT-1080, 72 h, read-out: ED50 (the source's name)
[5] = Cytotoxicity against human Col1 cells after 3 days by SRB assay; type: functional; conditions: Col1, 72 h, read-out: ED50 (the source's name)
[6] = Cytotoxicity against human BCA1 cells after 3 days by SRB assay; type: functional; conditions: BCA1, 72 h, read-out: ED50 (the source's name)
SK-MEL-2 = assay: Cytotoxicity against human SK-MEL-2 cells after 3 days by SRB assay; type: functional; conditions: SK-MEL-2, 72 h, read-out: ED50 (the source's name)
[7] = Cytotoxicity against vinblastine-resistant human KBV1 cells after 3 days by SRB assay; type: functional; conditions: KB-V1, 72 h, read-out: ED50 (the source's name)
[8] = Cytotoxicity against human U373 cells after 3 days by SRB assay; type: functional, U-373MG ATCC; conditions: U373 MG, 72 h, read-out: ED50 (the source's name)
[9] = Cytotoxicity against human LUC1 cells after 3 days by SRB assay; type: functional; conditions: LUC1, 72 h, read-out: ED50 (the source's name)
P388 = assay: Cytotoxicity against mouse P388 cells after 3 days by SRB assay; type: functional; conditions: P388, 72 h, read-out: ED50 (the source's name)
A-431 = assay: Cytotoxicity against human A431 cells after 3 days by SRB assay; type: functional; conditions: A-431, 72 h, read-out: ED50 (the source's name)
LNCaP = assay: Cytotoxicity against human LNCAP cells after 3 days by SRB assay; type: functional; conditions: 72 h, read-out: ED50 (the source's name)
[10] = Cytotoxicity against human KB cells after 3 days by SRB assay; type: cell-based; conditions: read-out: ED50
ZR-75-1 = assay: Cytotoxicity against human ZR-75-1 cells after 3 days by SRB assay; type: functional; conditions: ZR-75-1, 72 h, read-out: ED50 (the source's name)

SMILES	EC50 (Plasmodium falciparum [1])	EC50 (Plasmodium falciparum [2])	selectivity ratio [3]	selectivity ratio [4]	EC50 (HT-1080)	EC50 [5]	EC50 [6]	EC50 (SK-MEL-2)	EC50 [7]	EC50 [8]	EC50 [9]	EC50 (P388)	EC50 (A-431)	EC50 (LNCaP)	CC50 at 72 h [10]	EC50 (ZR-75-1)
COC1=C[C@@]23CCN(C)[C@@H](Cc4ccc(OC)c(O)c42)C3=CC1=O	> 10 µg/mL	> 10 µg/mL	–	–	–	–	–	–	–	–	–	–	–	–	–	–
COc1cc2c(cc1OC)[C@@H]1Cc3ccc(O)c(OC)c3CN1CC2	0.84 µg/mL (≈ 2.46 µM)	2.84 µg/mL (≈ 8.32 µM)	> 24	> 7	–	–	–	–	–	–	–	–	–	–	–	–
COc1ccc2c(c1)C[C@H]1NCCc3cc4c(c-2c31)OCO4	2.27 µg/mL (≈ 7.69 µM)	0.44 µg/mL (≈ 1.49 µM)	> 9	45	2.2 µg/mL (≈ 7.45 µM)	4.1 µg/mL (≈ 13.9 µM)	3.4 µg/mL (≈ 11.5 µM)	12.6 µg/mL (≈ 42.7 µM)	0.9 µg/mL (≈ 3.05 µM)	1.9 µg/mL (≈ 6.43 µM)	2.3 µg/mL (≈ 7.79 µM)	2.2 µg/mL (≈ 7.45 µM)	4.6 µg/mL (≈ 15.6 µM)	2.4 µg/mL (≈ 8.13 µM)	2 µg/mL (≈ 6.77 µM)	2.4 µg/mL (≈ 8.13 µM)
COC1=C(OC)[C@]23CCc4cc5c(cc4[C@]2(CCN3C)CC1=O)OCO5	> 10 µg/mL	> 10 µg/mL	–	–	–	–	–	–	–	–	–	–	–	–	–	–
COc1cc2c(c(O)c1OC)CCN1Cc3c(ccc(OC)c3OC)C[C@@H]21	0.55 µg/mL (≈ 1.48 µM)	1.61 µg/mL (≈ 4.33 µM)	> 36	> 12	–	–	–	–	–	–	–	–	–	–	–	–
COc1cc2c(cc1OC)-c1c3c(cc4c1[C@@H](C2)N(C)CC4)OCO3	2.55 µg/mL (≈ 7.51 µM)	1.26 µg/mL (≈ 3.71 µM)	2	4	1.7 µg/mL (≈ 5.01 µM)	2.1 µg/mL (≈ 6.19 µM)	2.2 µg/mL (≈ 6.48 µM)	3.8 µg/mL (≈ 11.2 µM)	0.9 µg/mL (≈ 2.65 µM)	1.5 µg/mL (≈ 4.42 µM)	6.1 µg/mL (≈ 18 µM)	0.6 µg/mL (≈ 1.77 µM)	1.7 µg/mL (≈ 5.01 µM)	1.9 µg/mL (≈ 5.6 µM)	1.6 µg/mL (≈ 4.71 µM)	2.8 µg/mL (≈ 8.25 µM)
COc1cc2c(c(O)c1OC)[C@@H]1Cc3ccc(OC)c(OC)c3CN1CC2	1.91 µg/mL (≈ 5.14 µM)	4.34 µg/mL (≈ 11.7 µM)	> 10	> 5	–	–	–	–	–	–	–	–	–	–	–	–
CN1CCc2cc3c(c4c2[C@H]1Cc1cc(O)ccc1-4)OCO3	1.78 µg/mL (≈ 6.03 µM)	3.15 µg/mL (≈ 10.7 µM)	4	2	7.6 µg/mL (≈ 25.7 µM)	11.9 µg/mL (≈ 40.3 µM)	8.9 µg/mL (≈ 30.1 µM)	> 20 µg/mL	1.2 µg/mL (≈ 4.06 µM)	4.9 µg/mL (≈ 16.6 µM)	6.9 µg/mL (≈ 23.4 µM)	> 5 µg/mL	6.7 µg/mL (≈ 22.7 µM)	7.3 µg/mL (≈ 24.7 µM)	4.1 µg/mL (≈ 13.9 µM)	13.6 µg/mL (≈ 46 µM)
COc1ccc2c(c1)C[C@@H]1c3c(cc4c(c3-2)OCO4)CCN1C	1.61 µg/mL (≈ 5.2 µM)	2.56 µg/mL (≈ 8.28 µM)	1	> 1	1.8 µg/mL (≈ 5.82 µM)	3.2 µg/mL (≈ 10.3 µM)	2.9 µg/mL (≈ 9.37 µM)	> 20 µg/mL	1.2 µg/mL (≈ 3.88 µM)	1.3 µg/mL (≈ 4.2 µM)	12.2 µg/mL (≈ 39.4 µM)	> 5 µg/mL	1.3 µg/mL (≈ 4.2 µM)	2.9 µg/mL (≈ 9.37 µM)	2.5 µg/mL (≈ 8.08 µM)	2.6 µg/mL (≈ 8.4 µM)
COc1c(O[C@@H]2O[C@H](CO)[C@@H](O)[C@H](O)[C@H]2O)cc2c3c1-c1ccccc1C[C@H]3NCC2	> 10 µg/mL	> 10 µg/mL	–	–	> 20 µg/mL	> 20 µg/mL	> 20 µg/mL	> 20 µg/mL	> 20 µg/mL	> 20 µg/mL	> 20 µg/mL	> 20 µg/mL	> 20 µg/mL	> 20 µg/mL	> 20 µg/mL	> 20 µg/mL
COc1cc2c(cc1O)-c1c3c(cc4c1[C@@H](C2)N(C)CC4)OCO3	2.88 µg/mL (≈ 8.85 µM)	2.01 µg/mL (≈ 6.18 µM)	1	1	2.9 µg/mL (≈ 8.91 µM)	4.1 µg/mL (≈ 12.6 µM)	2.5 µg/mL (≈ 7.68 µM)	18.8 µg/mL (≈ 57.8 µM)	1.2 µg/mL (≈ 3.69 µM)	1.7 µg/mL (≈ 5.22 µM)	3.1 µg/mL (≈ 9.53 µM)	0.4 µg/mL (≈ 1.23 µM)	12.6 µg/mL (≈ 38.7 µM)	1.9 µg/mL (≈ 5.84 µM)	1.8 µg/mL (≈ 5.53 µM)	2.1 µg/mL (≈ 6.45 µM)
COc1cc2c(cc1OC)CN1CCc3cc(OC)c(OC)c(O)c3[C@@H]1C2	1.94 µg/mL (≈ 5.22 µM)	2.23 µg/mL (≈ 6 µM)	> 10	> 9	–	–	–	–	–	–	–	–	–	–	–	–
COc1cc2c(cc1OC)-c1c3c(cc4c1[C@@H](C2)NCC4)OCO3	1.03 µg/mL (≈ 3.17 µM)	0.47 µg/mL (≈ 1.44 µM)	–	2	1.7 µg/mL (≈ 5.22 µM)	1.7 µg/mL (≈ 5.22 µM)	2 µg/mL (≈ 6.15 µM)	3.3 µg/mL (≈ 10.1 µM)	0.7 µg/mL (≈ 2.15 µM)	0.6 µg/mL (≈ 1.84 µM)	13.2 µg/mL (≈ 40.6 µM)	0.6 µg/mL (≈ 1.84 µM)	0.8 µg/mL (≈ 2.46 µM)	1.5 µg/mL (≈ 4.61 µM)	0.8 µg/mL (≈ 2.46 µM)	1.7 µg/mL (≈ 5.22 µM)
COc1cc2c(cc1OC)[C@@H]1Cc3ccc(OC)c(OC)c3C[N+]1(C)CC2.[Cl-] (stereo partly specified)	> 10 µg/mL	> 10 µg/mL	–	–	–	–	–	–	–	–	–	–	–	–	–	–
COc1ccc2c(c1O)C(Cc1ccc(O)cc1)[N+](C)(C)CC2.[Cl-] (racemic)	> 10 µg/mL	> 10 µg/mL	–	–	–	–	–	–	–	–	–	–	–	–	–	–
COc1c(O)cc2c3c1-c1ccccc1C[C@H]3NCC2 [(-)-ASIMILOBINE]	0.47 µg/mL (≈ 1.76 µM)	0.95 µg/mL (≈ 3.55 µM)	> 42	> 21	> 20 µg/mL	> 20 µg/mL	> 20 µg/mL	> 20 µg/mL	> 20 µg/mL	> 20 µg/mL	> 20 µg/mL	> 20 µg/mL	> 20 µg/mL	> 20 µg/mL	> 20 µg/mL	> 20 µg/mL
COc1ccc(C[C@H]2c3cc(O)c(OC)cc3CCN2C)cc1O [(S)-RETICULINE]	4.47 µg/mL (≈ 13.6 µM)	4.05 µg/mL (≈ 12.3 µM)	–	–	–	–	–	–	–	–	–	–	–	–	–	–
c1ccc2c(c1)C[C@H]1NCCc3cc4c(c-2c31)OCO4 [ANONAINE]	1.9 µg/mL (≈ 7.16 µM)	1.29 µg/mL (≈ 4.86 µM)	3	5	2.4 µg/mL (≈ 9.05 µM)	4 µg/mL (≈ 15.1 µM)	3.3 µg/mL (≈ 12.4 µM)	15.8 µg/mL (≈ 59.6 µM)	1.8 µg/mL (≈ 6.78 µM)	1.5 µg/mL (≈ 5.65 µM)	1.8 µg/mL (≈ 6.78 µM)	> 5 µg/mL	4.2 µg/mL (≈ 15.8 µM)	2.9 µg/mL (≈ 10.9 µM)	2.6 µg/mL (≈ 9.8 µM)	2.7 µg/mL (≈ 10.2 µM)
C[C@@H]1CC[C@H]2[C@@H](C)C(=O)O[C@@H]3O[C@@]4(C)CC[C@@H]1[C@]32OO4 [ARTEMISININ]	0.0005 µg/mL (≈ 0.00177 µM)	0.0006 µg/mL (≈ 0.00213 µM)	40000	> 33300	–	–	–	–	–	–	–	–	–	–	–	–
COc1cc2c(cc1O)C[C@H]1c3c(cc4c(c3-2)OCO4)CCN1C [CASSYTHICINE]	2.26 µg/mL (≈ 6.95 µM)	2.29 µg/mL (≈ 7.04 µM)	3	2	7.6 µg/mL (≈ 23.4 µM)	7.3 µg/mL (≈ 22.4 µM)	6.8 µg/mL (≈ 20.9 µM)	8.9 µg/mL (≈ 27.4 µM)	1.2 µg/mL (≈ 3.69 µM)	4.8 µg/mL (≈ 14.8 µM)	6.6 µg/mL (≈ 20.3 µM)	> 5 µg/mL	10.5 µg/mL (≈ 32.3 µM)	6.1 µg/mL (≈ 18.7 µM)	3 µg/mL (≈ 9.22 µM)	9.8 µg/mL (≈ 30.1 µM)
CCN(CC)CCCC(C)Nc1ccnc2cc(Cl)ccc12 (stereo unspecified) [CHLOROQUINE]	0.0112 µg/mL (≈ 0.035 µM)	0.0013 µg/mL (≈ 0.00406 µM)	–	–	–	–	–	–	–	–	–	–	–	–	–	–
COc1ccc2c(c1O)-c1c(O)c(OC)cc3c1[C@H](C2)[N+](C)(C)CC3 [MAGNOFLORINE]	> 10 µg/mL	> 10 µg/mL	–	–	–	–	–	–	–	–	–	–	–	–	–	–
OC(c1cc(C(F)(F)F)nc2c(C(F)(F)F)cccc12)C1CCCCN1 (stereo unspecified) [MEFLOQUINE]	0.0016 µg/mL (≈ 0.00423 µM)	0.0073 µg/mL (≈ 0.0193 µM)	–	–	–	–	–	–	–	–	–	–	–	–	–	–
C=C[C@H]1CN2CC[C@H]1C[C@H]2[C@H](O)c1ccnc2ccc(OC)cc12 [QUININE]	0.0245 µg/mL (≈ 0.0755 µM)	0.0094 µg/mL (≈ 0.029 µM)	> 820	> 2130	–	–	–	–	–	–	–	–	–	–	–	–
COc1cc2c(cc1OC)[C@@H]1Cc3ccc(OC)c(OC)c3CN1CC2 [TETRAHYDROPALMATINE]	5.02 µg/mL (≈ 14.1 µM)	> 10 µg/mL	–	–	–	–	–	–	–	–	–	–	–	–	–	–
COc1cc2c(cc1OC)CN1CCc3cc(OC)c(OC)cc3[C@@H]1C2 [XYLOPININE]	> 10 µg/mL	> 10 µg/mL	–	–	–	–	–	–	–	–	–	–	–	–	–	–
